# Assay outcomes from PubChem BioAssay.
# A selection: hits, their analogues and other compounds. The true share with any hit is near 3.4%.
# MEKK2 mut-MEK5: signal of MEK5 binding to mutant human MEKK2 PB1 domain | 0.35% of 290,000 active | bead flow cytometry, Alexa488-MEK5 binding to MEKK2 mutant | percent response, % at 10 µM | AID 1530; in the data active means percent response above about 24%, passing the limit was not always enough
# IMP-1 inhibitor: blocks Pseudomonas aeruginosa IMP-1 metallo-beta-lactamase | AID 1556 | 0.45% of 290,000 active | inhibition, % at 5.6 µM | purified IMP-1, nitrocefin hydrolysis, epi-absorbance fluorescence;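 active means inhibition above the mean plus 3 SD of all compounds in the same screening run, cut at about 4.5% in these data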;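 further: 0% = IMP-1 with DMSO and 100% = DMSO wells lacking enzyme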
#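 System: purified IMP-1 / Input: IMP-1 dispensed at 0.2 nM / Medium: 50 mM HEPES pH 7.1, 50 µM ZnSO4, 0.05% Brij 35 / Timing: 15 min enzyme–compound preincubation, then 25 min nitrocefin reaction, 25 °C / Technique: plate fluorescence quenching by hydrolysis product, ex 480/em 530 nm / Repeats: singlicate testing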
# MEKK2 WT-MEK5: raises or lowers MEK5 binding to wildtype human MEKK2 PB1 domain. Q9Y2U5. binding response (% of control), % at 10 µM. bead flow cytometry, Alexa488-MEK5 binding to MEKK2 WT; actives lie on both sides. 1.1% of 290,000 active; in the data active means binding response below about 67% or above about 130%
# MEKK3 PB1 HTS: MEKK3-MEK5 PB1 interaction, increase or decrease. 1.4% of 290,000 active. binding response (% of control), % at 10 µM. bead-based flow cytometry, Alexa488-MEK5 binding to MEKK3; actives lie on both sides; 0 = blocked by unlabeled MEK5, 100 = vehicle. AID 1529. Q99759;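 active means binding response more than 3 SD above or below the average of its plate-row segment, actives on both sides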;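 further: Alexa488 bead fluorescence after subtracting the streptavidin-only scavenger bead signal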
# Target sequence (Q99759 whole entry, looked up): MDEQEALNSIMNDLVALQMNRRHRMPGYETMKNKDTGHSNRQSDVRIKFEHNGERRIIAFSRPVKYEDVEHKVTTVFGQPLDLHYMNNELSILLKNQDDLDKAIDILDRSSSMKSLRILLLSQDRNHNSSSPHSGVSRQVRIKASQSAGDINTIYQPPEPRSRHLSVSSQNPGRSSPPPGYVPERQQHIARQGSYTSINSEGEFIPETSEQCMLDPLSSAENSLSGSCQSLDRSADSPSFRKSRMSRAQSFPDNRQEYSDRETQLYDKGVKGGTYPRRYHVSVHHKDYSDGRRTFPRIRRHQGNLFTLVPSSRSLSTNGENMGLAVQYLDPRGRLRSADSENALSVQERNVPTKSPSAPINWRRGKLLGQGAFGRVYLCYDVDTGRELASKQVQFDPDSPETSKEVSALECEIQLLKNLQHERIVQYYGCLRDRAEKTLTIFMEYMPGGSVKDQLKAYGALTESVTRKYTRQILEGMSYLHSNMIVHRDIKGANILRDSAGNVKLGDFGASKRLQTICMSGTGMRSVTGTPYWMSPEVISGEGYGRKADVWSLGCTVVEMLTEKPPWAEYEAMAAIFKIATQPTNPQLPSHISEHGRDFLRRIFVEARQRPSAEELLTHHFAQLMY
# VIM-2 inh: inhibitors of Pseudomonas aeruginosa VIM-2 metallo-beta-lactamase; AID 1527; 0.89% of 290,000 active; purified VIM-2, nitrocefin hydrolysis, epi-absorbance fluorescence; inhibition, % at 5.6 µM;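 active means inhibition above the mean of all tested compounds plus 3 SD, cutoff set per screening run, cut at about 7.5% in these data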;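 further: red hydrolysis product quenches plate fluorescence so inhibitors raise well fluorescence; 0% = enzyme with DMSO and 100% = DMSO without enzyme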
# MEKK2wt confirm: raises or lowers MEK5 binding to wildtype human MEKK2, retest. shares compounds with MEKK3 PB1 HTS. bead flow cytometry, Alexa488-MEK5 binding to MEKK2 WT; actives lie on both sides. binding response (% of control), % at 10 µM. 2.4% of 5,900 active. AID 1892; in the data active means binding response below about 16% or above about 210%; inactive means in between
# MEKK2mut confirm: signal of MEK5 binding to mutant human MEKK2, retest; shares compounds with MEKK3 PB1 HTS; bead flow cytometry, Alexa488-MEK5 binding to MEKK2 mutant; percent response, % at 10 µM; 2% of 5,900 active; AID 1893; in the data active means percent response mostly above about 71%, no sharp cut-off; inactive means mostly below about 38%;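 further: higher means compound restores mutant binding toward wildtype level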
# MEKK3-MEK5 inh: MEKK3-MEK5 PB1 inhibition, single concentration confirmation; bead flow cytometry, Alexa488-MEK5 binding to MEKK3; stronger effect = lower value; 1.8% of 5,900 active; binding response (% of control), % at 10 µM; shares compounds with MEKK3 PB1 HTS;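 active means binding response below 72% of control, or above a set upper limit, though filed actives all read lower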;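 further: 100% = DMSO only wells and 0% = binding blocked by excess unlabeled MEK5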
# * = called active by the depositor; . = not tested or not shown; [ ] = dose if it differs, or a comment.
SMILES,MEKK2 mut-MEK5,IMP-1 inhibitor,MEKK2 WT-MEK5,MEKK3 PB1 HTS,VIM-2 inh,MEKK2wt confirm,MEKK2mut confirm,MEKK3-MEK5 inh
CN(C)c1ccc(-c2nnc(-c3ccccc3F)o2)cc1,26*,-2,104,104,2,96,-5,99
COC(=O)C1CCN(C(=O)CN2C(=O)NC(CCc3ccccc3)C2=O)CC1 (configuration not stated),9,-2,124,122*,-1,99,-1,103
Cc1c(OC(C)C(=O)NCCN2CCOCC2)ccc2c(-c3ccccc3)cc(=O)oc12 (configuration not stated),-2,-1,103,98,1,.,.,.
Cc1ccccc1NC(=O)Nc1cc(-c2ccccc2)nn1C,3,-3,102,104,-3,.,.,.
COc1ccc(-c2[nH]c(-c3ccc(C)cc3)nc2SCC(=O)Nc2nccs2)cc1,0,-3,106,134*,0,109,5,103
O=C(NCCc1ccccc1)c1ccc(CS(=O)(=O)Cc2ccccc2F)o1,6,-4,110,111,-4,.,.,.
Fc1cccc(Nc2c3c(nc4ccccc24)CCC3)c1,7,-2,108,105,4,.,.,.
O=C(Nc1cccc(F)c1)C1CCN(C(=O)c2ccc(Br)cc2)CC1,-4,-1,94,93,-2,.,.,.
COc1ccc(N2C(=O)CC(Sc3ncn[nH]3)C2=O)c(OC)c1 (configuration not stated),11,-5,116,122*,-4,102,-2,101
CCC(=O)Nc1nnc(SCc2ccc(F)cc2)s1,2,-2,3.0*[inhibitor],2.0*[inhibitor],-2,102,2,110
Cc1cc(C)c2nc(N3CCOCC3)c(C#N)cc2c1,1,-1,102,103,2,.,.,.
CSc1ccccc1NC(=O)Cn1ccsc1=N,-1,-2,105,106,-3,.,.,.
O=C(CN1C(=O)COc2ccccc21)c1ccc(Cl)cc1,5,-3,117,122*,-4,95,1,102
CCOC(=O)c1c(NC(=O)Nc2ccc(F)cc2)sc2c1CCN(C)C2,31,0,141*,129*,2,124,4,101
COCC(COS(N)(=O)=O)Cc1ccccc1 (configuration not stated),4,-1,139*,105,-3,107,7,108
COC(=O)c1cc(C(=O)OC)cc(N2C(=O)CC(NNC(=O)c3ccc(C)cc3)C2=O)c1 (configuration not stated),-1,-3,89,61*[inhibitor],5,102,4,102
CN1CCN(NC(=O)C2CC2)CC1,0,-2,104,142*,-2,106,-3,103
N#CC1=C(N)Oc2cc(O)ccc2C1c1cccnc1 (configuration not stated),1,-2,120,132*,-4,108,-5,102
Oc1ccccc1CN1CCCN(Cc2ccccc2O)C1,7,-2,111,124*,-3,107,3,101
O=C(CSc1nc2ccccc2s1)Nc1cc(S(=O)(=O)N2CCOCC2)ccc1Cl,1,-3,107,129*,-1,99,-1,105
Cc1nc(-c2ccccc2)sc1C(=O)NN,0,-3,100,109,-1,.,.,.
C#CCOCCOCCOCCNc1nc(N2CCN(C(=O)[C@H]([C@@H](C)CC)n3cc([C@@H](N)CO)nn3)CC2)nc(N2CCN(C(=O)[C@H]([C@@H](C)CC)n3cc([C@@H](N)CO)nn3)CC2)n1,1,.,75,85,.,.,.,.
O=C(NCCc1ccccc1)C(=O)NCC1CCCO1 (configuration not stated),-21,-5,17*[inhibitor],12*[inhibitor],-3,98,-1,101
COc1ccccc1NC(=O)CN1CCN(CC(=O)Nc2ccc3c(c2)OCCO3)CC1,24*,-1,112,106,-3,112,15,104
COC(=O)c1ccccc1NC(=O)CNc1cc(Cl)ccc1N1CCOCC1,0,-2,88,96,-2,.,.,.
SMILES,MEKK2 mut-MEK5,IMP-1 inhibitor,MEKK2 WT-MEK5,MEKK3 PB1 HTS,VIM-2 inh,MEKK2wt confirm,MEKK2mut confirm,MEKK3-MEK5 inh
CSc1ncccc1C(=O)OCC(=O)NC(N)=O,-7,-1,70,64,2,.,.,.
CCCCNC(=S)NC(=O)c1ccccc1Br,1,-3,111,154*,-3,98,-1,102
CCOC(=O)c1cnc(-c2ccccc2)nc1N1CC(C)OC(C)C1 (configuration not stated),-4,-1,97,99,0,.,.,.
O=C(O)C1=C[C@H](c2csc3ccccc23)C[C@H](OCc2ccc(CO)cc2)O1,-3,-3,104,66*[inhibitor],2,95,-4,98
Cc1ccc(S(=O)(=O)C2(C(=O)N(C)C3CCCCC3)CC2)cc1,5,1,111,109,2,.,.,.
Cn1c(=O)c(/C=C/c2ccccc2)nc2ccccc21,-2,-2,86,122,1,.,.,.
COc1ccc(OCc2nnc(SCC(=O)N3CCCCC3)o2)cc1,8,-2,101,103,-7,.,.,.
CN(C)n1cccc1/C=C(\C#N)S(=O)(=O)c1ccc(Cl)cc1,33,-3,120,139*,-3,101,-6,104
CC(C)N=c1cc2n(-c3ccc(Cl)cc3)c3ccccc3nc-2cc1Nc1ccc(Cl)cc1,22,.,114,70*[inhibitor],.,95,14,53*
C#CCOCCOCCOCCNc1nc(N2CCOCC2)nc(N2CCN(C(=O)[C@H](Cc3cc4ccccc4[nH]3)n3cc([C@@H](N)C(C)CC)nn3)CC2)n1 (some centres not stated),11,-2,126,101,-3,.,.,.
COc1ccc(N2C(=O)CC(N3CCN(c4ccc(C(=O)c5cccnc5)cc4)CC3)C2=O)cc1 (configuration not stated),-1,-2,100,104,-2,.,.,.
Cc1c(Cl)ccc2sc(NC(=O)CN3C(=O)c4ccccc4C3=O)nc12,-9,0,76,64*[inhibitor],1,98,6,98
COc1ccc(-c2nn(C)c3sc(C(=O)N4CCOCC4)cc23)cc1OC,1,-2,103,98,3,.,.,.
O=C(O)CCCC(=O)Nc1ccc(Oc2ncnc3cc(Cl)ccc23)nc1,26,-2,128,128*,-3,98,-1,99
O=C(CSc1ncn[nH]1)c1ccc2c(c1)OCCO2,-7,-1,87,77*[inhibitor],1,106,4,105
Cc1cc(=O)n2c(nc3ccccc32)[nH]1,3,-4,104,111,-1,.,.,.
